Experimental data reported in article PMC5518655 (Acta Pharmaceutica Sinica. B, 2017).

Key:
DEN2 serine protease = settings: cited from earlier work
DENV2 NS2B/NS3 protease = DENV2 NS2B/NS3 protease (Dengue virus type 2, UniProt P14340); assay: In vitro DENV2 NS2B/NS3 protease assay with fluorogenic peptide substrate; type: biochemical; settings: for inhibition at 50 µM: read-out: inhibition at 50 µmol/L (preliminary screening)
In short: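 Screened at 50 µmol/L; IC50 measured only when inhibition exceeded 10%. DENV2 NS2B-NS3 (0.57 µmol/L) and test compound in DMSO, in Tris–HCl pH 8.5, preincubated 10 min at 37 °C, 200 rpm. […] added, shaken 60 min more; fluorescence read, blank-subtracted. Triplicates, 3 independent experiments, mean±SD; IC50 read graphically from log concentration vs % inhibition.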

Chain of DENV2 NS2B/NS3 protease (P14340 1476-2093 limits assumed): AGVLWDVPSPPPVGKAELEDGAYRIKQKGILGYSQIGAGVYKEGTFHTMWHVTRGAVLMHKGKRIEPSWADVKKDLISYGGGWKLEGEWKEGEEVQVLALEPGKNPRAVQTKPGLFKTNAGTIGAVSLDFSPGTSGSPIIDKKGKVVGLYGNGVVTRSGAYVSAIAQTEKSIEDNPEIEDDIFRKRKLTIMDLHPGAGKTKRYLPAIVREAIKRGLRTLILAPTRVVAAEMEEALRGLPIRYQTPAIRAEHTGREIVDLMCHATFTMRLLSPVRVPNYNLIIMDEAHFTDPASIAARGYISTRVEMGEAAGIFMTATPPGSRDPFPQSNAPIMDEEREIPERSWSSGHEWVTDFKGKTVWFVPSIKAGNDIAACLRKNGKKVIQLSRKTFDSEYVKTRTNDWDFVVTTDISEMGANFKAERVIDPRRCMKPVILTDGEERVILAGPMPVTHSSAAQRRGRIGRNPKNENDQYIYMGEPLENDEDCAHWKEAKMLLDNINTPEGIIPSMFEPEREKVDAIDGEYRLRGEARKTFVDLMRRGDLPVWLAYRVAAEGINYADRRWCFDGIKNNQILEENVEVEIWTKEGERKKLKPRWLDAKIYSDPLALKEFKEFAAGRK
Chain of DENV2 NS2B/NS3 protease (P14340 1346-1475 partner limits assumed): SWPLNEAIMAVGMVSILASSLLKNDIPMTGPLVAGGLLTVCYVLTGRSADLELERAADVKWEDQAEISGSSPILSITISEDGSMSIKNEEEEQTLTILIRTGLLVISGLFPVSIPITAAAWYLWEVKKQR

Structure (SMILES)	Ki (DEN2 serine protease) [µM]	IC50 (DENV2 NS2B/NS3 protease) [µM]	inhibition at 50 µM (DENV2 NS2B/NS3 protease) [%]
CC(C)=CC[C@@H]1C(C)=CC[C@@H](c2ccccc2)[C@@H]1C(=O)c1c(O)cc(O)cc1O [4-hydroxypanduratin A]	21	–	–
O=C1C(=Cc2ccc([N+](=O)[O-])cc2)CN(CC(=O)c2ccc(F)cc2)CC1=Cc1ccc([N+](=O)[O-])cc1 [Compound 4e, 1-(2-(4-Fluorophenyl)-2-oxoethyl)-3,5-bis(4-nitrobenzylidene)piperidin-4-one]	–	15.2 ± 1.1	> 10
COc1ccc(C(=O)CN2CC(=Cc3ccc([N+](=O)[O-])cc3)C(=O)C(=Cc3ccc([N+](=O)[O-])cc3)C2)cc1 [Compound 4j, 1-(2-(4-Methoxyphenyl)-2-oxoethyl)-3,5-bis(4-nitrobenzylidene)piperidin-4-one]	–	16.2 ± 1.3	> 10
COc1cc(O)c(C(=O)[C@@H]2[C@H](CC=C(C)C)C(C)=CC[C@H]2c2ccccc2)c(O)c1 [Panduratin A, panduratin A, reference compound]	25	57.3 ± 1.3	–
